What was measured:
[1] = biological target: T1, Cysteine protease falcipain-3 (Plasmodium falciparum, UniProt Q9NBA7); assay: Inhibition of Plasmodium falciparum recombinant falcipain-3
T1 sequence (Q9NBA7 whole entry): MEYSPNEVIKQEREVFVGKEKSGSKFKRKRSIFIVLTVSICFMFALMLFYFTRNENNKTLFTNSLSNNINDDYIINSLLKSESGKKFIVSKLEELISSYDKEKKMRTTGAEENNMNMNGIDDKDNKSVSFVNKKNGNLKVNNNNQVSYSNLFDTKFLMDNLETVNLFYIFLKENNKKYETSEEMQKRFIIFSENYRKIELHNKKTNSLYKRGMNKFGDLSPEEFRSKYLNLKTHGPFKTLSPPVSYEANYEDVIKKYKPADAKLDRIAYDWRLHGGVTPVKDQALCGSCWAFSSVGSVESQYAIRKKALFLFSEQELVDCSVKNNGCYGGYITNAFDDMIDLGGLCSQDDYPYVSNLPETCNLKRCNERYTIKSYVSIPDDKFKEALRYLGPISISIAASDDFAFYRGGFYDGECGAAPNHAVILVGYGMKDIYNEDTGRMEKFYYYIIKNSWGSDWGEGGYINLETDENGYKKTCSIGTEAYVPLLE

Plasmodium falciparum [2] = assay: Antimalarial activity against Plasmodium falciparum Itg2 in human erythrocytes by [3H]hypoxanthine uptake; format: functional, organism-based
Plasmodium falciparum [3] = assay: Antimalarial activity against chloroquine-sensitive Plasmodium falciparum 3D7 in human erythrocytes by [3H]hypoxanthine uptake; format: functional, organism-based
Summary of the method: (§1)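 P. falciparum kept in continuous culture in human erythrocytes; compounds tested in triplicate on parasite-infected red cells. Growth read as parasite [3H]-hypoxanthine incorporation, and IC50 derived from it. TM6 is a chloroquine-resistant strain and 3D7 a chloroquine-sensitive strain.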

Plasmodium falciparum [4] = assay: Antimalarial activity against chloroquine-resistant Plasmodium falciparum TM6 in human erythrocytes by [3H]hypoxanthine uptake; format: functional, organism-based; summary of the method: as §1
Falcipain 2 = biological target: T2, Falcipain 2 (Plasmodium falciparum, UniProt Q9N6S8); assay: Inhibition of Plasmodium falciparum recombinant falcipain-2
T2 sequence (Q9N6S8 whole entry): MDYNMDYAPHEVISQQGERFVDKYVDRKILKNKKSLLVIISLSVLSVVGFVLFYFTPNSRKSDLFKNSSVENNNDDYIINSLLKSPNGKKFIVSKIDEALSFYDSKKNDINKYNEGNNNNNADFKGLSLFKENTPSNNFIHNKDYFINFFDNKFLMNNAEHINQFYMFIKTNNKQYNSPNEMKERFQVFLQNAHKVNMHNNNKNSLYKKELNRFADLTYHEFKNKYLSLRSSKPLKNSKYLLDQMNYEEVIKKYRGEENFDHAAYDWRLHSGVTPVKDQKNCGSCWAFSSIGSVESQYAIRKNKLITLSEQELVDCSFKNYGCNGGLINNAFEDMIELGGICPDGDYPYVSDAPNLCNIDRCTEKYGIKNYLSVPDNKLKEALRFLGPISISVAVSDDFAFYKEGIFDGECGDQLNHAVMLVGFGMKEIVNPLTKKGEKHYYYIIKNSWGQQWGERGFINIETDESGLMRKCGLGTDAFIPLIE

Row | Structure (SMILES) | IC50 [1] [µM] | IC50 (Plasmodium falciparum [2]) [µM] | IC50 (Plasmodium falciparum [3]) [µM] | IC50 (Plasmodium falciparum [4]) [µM] | IC50 (Falcipain 2) [µM]
1 | CC(C)C[C@H](NC(=O)N1CCOCC1)C(=O)N[C@H](/C=C/S(=O)(=O)c1ccccc1)CCc1ccccc1 | 0.021 | 0.003 |  |  | 
2 | O=C(Nc1cccn([C@H](/C=C/S(=O)(=O)c2ccccc2)CCc2ccccc2)c1=O)OCc1ccccc1 |  |  | 5.7 | 9 | 
3 | O=C[C@H](Cc1ccccc1)n1cccc(NC(=O)OCc2ccccc2)c1=O |  |  | 37.3 | 36 | 
4 | COC(=O)/C=C/[C@H](CCc1ccccc1)n1cccc(NC(=O)OCc2ccccc2)c1=O | > 25 |  | 27.9 | 35.3 | 19
5 | O=C(Nc1cccn([C@H](/C=C/S(=O)(=O)c2ccccc2)Cc2ccccc2)c1=O)OCc1ccccc1 |  |  | 35.7 | 36 | 
6 | O=C[C@H](CCc1ccccc1)n1cccc(NC(=O)OCc2ccccc2)c1=O | > 25 |  | 31 | 22.7 | 10.9

— ChEMBL document CHEMBL1158154, “Design and synthesis of novel 2-pyridone peptidomimetic falcipain 2/3 inhibitors” (Bioorg Med Chem Lett, 2008)
